From ChEMBL document CHEMBL1139173, “Novel selective human mitochondrial kinase inhibitors: design, synthesis and enzymatic activity” (Bioorg Med Chem, 2007) come the findings set out here.

Series [1] relates to Fibroblast. The experiment in a line: Decrease in nuclear DNA in human fibroblasts at 100 uM. Also on record: scale not given: the % may be the effect or the level left. The format is functional.
Series [2] in a line: Toxicity assessed as inhibition of mitochondrial function in normal fibroblasts upto 100 uM. The format is cell-based. Particulars: human, fibroblast. The gist of the method: (§1)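 Primary fibroblasts from healthy-volunteer forearm skin biopsies were used stationary. They were kept at 37 °C in 5% CO₂ in one of two media: permissive DMEM UP (4.5 g/l glucose, 10% FCS, 50 µg/ml uridine) or restrictive GAL (glucose-free RPMI, 50 µM galactose, 10% dialyzed FCS). Cells were exposed to a range of concentrations for 1 week. Viability was counted by trypan blue exclusion.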

Series [3] can be described thus: Toxicity against human fibroblast cells assessed as alteration of mitochondrial function up to 60 uM. It counts as cell-based. An outline of the steps: as §1
The target in series [4] is T1, Thymidine kinase 2, mitochondrial (Homo sapiens, UniProt O00142).
T1 sequence (O00142 whole entry): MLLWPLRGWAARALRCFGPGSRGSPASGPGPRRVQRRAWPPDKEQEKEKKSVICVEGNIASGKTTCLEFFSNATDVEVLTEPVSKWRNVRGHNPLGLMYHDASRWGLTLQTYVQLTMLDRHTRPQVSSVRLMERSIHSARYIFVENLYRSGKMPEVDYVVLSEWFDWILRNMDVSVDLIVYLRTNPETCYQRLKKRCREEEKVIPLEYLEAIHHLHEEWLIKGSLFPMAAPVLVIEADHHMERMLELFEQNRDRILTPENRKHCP
The experiment in a line: Inhibition of human fibroblast mitochondrial TK2 using dCyd substrate. The gist of the method:
(§2)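 Done on mitochondria isolated from human fibroblasts rather than on recombinant enzymes. TK2 activity was measured with dThd or dCyd as substrate. dGK activity was measured as a control. Read-out was IC50.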

For another series, the species on record is Homo sapiens. The experiment in a line: Inhibition of human fibroblast mitochondrial cytochrome c oxidase. The gist of the method: (§3)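 Stationary normal skin fibroblasts were exposed to various concentrations for one week in permissive medium (glucose, uridine, 10% FCS). Cytochrome c oxidase (complex IV) and succinate dehydrogenase (complex II) activities were then assayed. COX/SDH ratios were calculated, with SDH as the mtDNA-independent control.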

A further series concerns the target T2, Thymidine kinase (Human alphaherpesvirus 1, UniProt Q9QNF7).
T2 sequence (Q9QNF7 whole entry): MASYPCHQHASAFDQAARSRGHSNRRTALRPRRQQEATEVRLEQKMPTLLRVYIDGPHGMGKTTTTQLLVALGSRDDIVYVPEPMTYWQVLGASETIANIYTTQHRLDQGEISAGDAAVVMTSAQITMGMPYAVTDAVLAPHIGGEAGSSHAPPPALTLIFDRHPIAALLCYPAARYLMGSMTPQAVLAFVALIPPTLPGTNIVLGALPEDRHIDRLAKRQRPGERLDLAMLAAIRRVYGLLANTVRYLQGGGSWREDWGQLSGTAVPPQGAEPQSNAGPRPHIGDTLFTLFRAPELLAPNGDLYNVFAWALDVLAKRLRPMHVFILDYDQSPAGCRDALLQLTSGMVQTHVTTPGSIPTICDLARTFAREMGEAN
Put plainly: Inhibition of HSV1 TK assessed as [methyl-3H]dThd phosphorylation. The gist of the method:
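Purified recombinant GST-fusion kinases (from pGEX-5X-1 cDNAs) assayed in 50 mM Tris–HCl pH 8.0, 2.5 mM MgCl₂, 10 mM DTT, 0.5 mM CHAPS, 3 mg/mL BSA, 2.5 mM ATP, 0.25 µCi [methyl-³H]dThd (2 µM), ± varying inhibitor levels, 37 °C for 30 min. Reactions spotted on DE-81 filter disks, washed, and counted by scintillation. IC50 is the concentration halving dThd phosphorylation.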

Series [5] can be described thus: Toxicity against human fibroblast cells assessed as alteration of cellular viability upto 60 uM. The format is cell-based. An outline of the steps: as §1
For series [6], the target named is T1, Thymidine kinase 2, mitochondrial. The experiment in a line: Inhibition of human fibroblast mitochondrial TK2 using dThd substrate. The gist of the method: as §2
For series [7], the target named is Deoxyguanosine kinase, mitochondrial (Homo sapiens) (UniProt Q16854). Put plainly: Inhibition of human fibroblast mitochondrial deoxyguanosine kinase.
Series [8] deals with T3, Deoxyguanosine kinase, mitochondrial (Homo sapiens, UniProt Q16854).
T3 sequence (Q16854 whole entry): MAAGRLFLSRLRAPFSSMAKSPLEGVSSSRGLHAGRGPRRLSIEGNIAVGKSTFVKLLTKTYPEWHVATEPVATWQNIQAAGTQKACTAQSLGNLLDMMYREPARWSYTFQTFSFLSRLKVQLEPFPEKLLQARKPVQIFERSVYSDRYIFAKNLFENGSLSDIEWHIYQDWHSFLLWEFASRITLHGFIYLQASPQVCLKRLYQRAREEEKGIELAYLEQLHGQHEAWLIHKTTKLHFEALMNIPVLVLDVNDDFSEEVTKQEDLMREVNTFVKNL
The experiment in a line: Inhibition of human fibroblast mitochondrial deoxyguanosine kinase. The gist of the method:
as §2

Series [9] can be described thus: Toxicity assessed as inhibition of mitochondrial function in human fibroblasts above 100 uM. The format is cell-based. The settings on record: fibroblast. The gist of the method:
as §1

Series [10] concerns Fibroblast. Put plainly: Decrease in cytochrome c oxidase to succinate dehydrogenase ratio in human fibroblasts. The format is functional, cell-based. The gist of the method: as §3

The structures appear in SMILES notation. Activity calls are given as the source filed them. No cut-off for these calls is given here. Some results are limits rather than exact numbers.

On to `CCCCCCCCCC(=O)O[C@H]1[C@H](O)[C@@H](CO)O[C@H]1n1cc(/C=C/Br)c(=O)[nH]c1=O`, for which the Activity in the series with Fibroblast [1] is 50%; in series [2], “Active”; in series [3], “Not Active”; in series [5] it was “Non-toxic”; in series [9] it was “Toxic”. Also, the IC50 in [4] is 97 µM; at Thymidine kinase, greater than 1 mM; in series [6], 40 µM; in [7] it was greater than 1 mM; in [8] it was greater than 1 mM. The outcome in the series filed under Homo sapiens and with Fibroblast [10] was Active.
